From ChEMBL document CHEMBL5137048, “Design and synthesis of water-soluble prodrugs of rifabutin for intraveneous administration” (Eur J Med Chem, 2022) come the findings set out here.

For orientation: MIC means the lowest concentration that inhibits growth of the organism. The term AUC(0-inf) denotes the area under the concentration-time curve extrapolated to infinity. Read a low AUC(0-inf) as less exposure. For orientation: solubility means how much of the substance goes into solution per volume. A word on the Cmax: it is the maximum level reached in the sampled fluid or tissue. The term Tmax denotes the time from dosing to the highest level.

Data set [1] can be described thus: Stability in human plasma assessed as compound remaining at 6 hrs by HPLC-MS analysis. The class given is ADME, cell-free. The note with it: read-out: Stability.
In data set [2] the test system is Acinetobacter baumannii. The experiment in a line: Antibacterial activity against Acinetobacter baumannii HUMC1 assessed as inhibition of bacterial growth incubated for 20 hrs by microdilution assay. The class given is functional. Put shortly: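 Broth microdilution per CLSI against XDR A. baumannii HUMC1. Inoculum 5×10^5 CFU/mL in RPMI + 10% FCS, or in CAMHB + 50% human serum. Compounds tested as 2-fold dilutions from 32 µg/mL final. Plates incubated without shaking at 35 °C for 20 h. MIC read visually as the lowest concentration with no visible growth. Three independent replicates.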
On the technique in general: Broth dilution looks for growth in wells or tubes with falling amounts of substance.

Data set [3] concerns Staphylococcus aureus. The experiment in a line: Antibacterial activity against Staphylococcus aureus assessed assessed as reduction in bacterial growth in CAMHB in absence of human serum measured after 20 hrs by microdilution assay. The class given is functional. Put shortly: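 S. aureus USA300 UAMS-1625 in CAMHB without serum. CLSI broth microdilution, inoculum 5×10^5 CFU/mL, 2-fold dilutions from 32 µg/mL final. Plates held static at 35 °C for 20 h. MIC was the lowest concentration with no visible growth. Three independent replicates.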

Data set [4] in a line: Elimination half life in CD-1 mouse at 6.5 mg/kg, iv measured at 5 to 24 hrs by LC-MS/MS analysis. The class given is ADME, organism-based. Particulars: in vivo, time lower 5 hrs, read-out: LambdaZ (converted); call rule not given here. Put shortly:
(§1)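 Female CD-1 (RjOrl:SWISS) mice, 8 weeks old at delivery, 9 per compound, given a single IV bolus into a lateral tail vein at 5 mL/kg. Basic compounds were dosed in 0.9% NaCl with 26 mM HCl, with 10% DMSO added for the parent drug; the phosphate prodrug was dosed in PBS pH 7.4. Retrobulbar blood was taken at 5, 15, 30 min and 1, 2, 4, 8, 12, 24 h. Plasma rifabutin was quantified by LC-MS/MS against a calibration curve, with griseofulvin as internal standard.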

In data set [5] the test system is Acinetobacter baumannii. The experiment in a line: Antibacterial activity against Acinetobacter baumannii assessed as reduction in bacterial growth in CAMHB preincubated 6 hrs followed by human serum addition and measured after 20 hrs by microdilution assay. The class given is functional.
A short description of data set [6]: AUC (0 to infinity) in CD-1 mouse at 6.5 mg/kg, iv measured at 5 to 24 hrs by LC-MS/MS analysis. The class given is ADME, organism-based. Details: dose 6.5 mg/kg, route iv. Particulars: in vivo. Put shortly: as §1
Data set [7] in a line: Chemical stability of compound by UPLC-MS/MS analysis. The note with it: pH 7.4.
Data set [8] is described as follows: Water solubility of compound in PBS buffer at pH 7.4 by UPLC-MS analysis. The class given is physicochemical. Put shortly:
(§2)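 Compounds were suspended at a nominal 10 or 50 mg/mL in PBS pH 7.4 or 26 mM HCl, vortexed, and mixed at 35 rpm for 24 h at RT. The mixture was centrifuged, the supernatant filtered and diluted 2000-fold in CH3CN, and analysed by UPLC-MS/MS (MRM). Solubility = AUC(buffer)/AUC(DMSO) × theoretical concentration.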

A short description of data set [9]: Plasma concentration in CD-1 mouse at 6.5 mg/kg, iv measured after 24 hrs by LC-MS/MS analysis. It is filed as ADME, organism-based. The note with it: in vivo. Put shortly: as §1
A short description of data set [10]: Cmax in CD-1 mouse at 6.5 mg/kg, iv measured at 5 to 24 hrs by LC-MS/MS analysis. It is filed as ADME, organism-based. Details: time lower 5 hrs, dose 6.5 mg/kg, route iv. Particulars: in vivo. Put shortly: as §1
Data set [11] can be described thus: Tmax in CD-1 mouse at 6.5 mg/kg, iv measured at 5 to 24 hrs by LC-MS/MS analysis. The class given is ADME, organism-based. The note with it: in vivo, time lower 5 hrs. Put shortly: as §1
Data set [12] concerns Staphylococcus aureus. The data set is described as follows: Antibacterial activity against Staphylococcus aureus assessed as reduction in bacterial growth in CAMHB preincubated 6 hrs followed by human serum addition and measured after 20 hrs by microdilution assay. It is filed as functional. The note with it: time 26 hrs. Put shortly:
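S. aureus USA300 UAMS-1625 in CAMHB. Drug at 10-fold the 32 µg/mL top concentration was first preincubated in 100% human serum for 6 h, then serially diluted 2-fold and bacteria added (5×10^5 CFU/mL inoculum). Plates held static at 35 °C for 20 h. MIC read visually. Three independent replicates.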

Data set [13] in a line: Water solubility of compound in HCL by UPLC-MS analysis. It is filed as physicochemical. Put shortly:
as §2

The nature of data set [14]: Cmax in CD-1 mouse at 7 mg/kg, iv measured at 5 to 24 hrs by LC-MS/MS analysis. The class given is ADME, organism-based. The note with it: in vivo. Details: dose 7 mg/kg, route iv. Put shortly: as §1
Data set [15] can be described thus: Plasma concentration in CD-1 mouse at 7 mg/kg, iv measured after 24 hrs by LC-MS/MS analysis. It is filed as ADME, organism-based. Particulars: in vivo. Put shortly: as §1
A short description of data set [16]: Tmax in CD-1 mouse at 7 mg/kg, iv measured at 5 to 24 hrs by LC-MS/MS analysis. The class given is ADME, organism-based. Particulars: in vivo, time lower 5 hrs. Put shortly: as §1
Data set [17] is described as follows: Elimination half life in CD-1 mouse at 7 mg/kg, iv measured at 5 to 24 hrs by LC-MS/MS analysis. It is filed as ADME, organism-based. The note with it: in vivo, time lower 5 hrs, read-out: LambdaZ (converted). Put shortly: as §1
Data set [18] is described as follows: AUC (0 to infinity) in CD-1 mouse at 7 mg/kg, iv measured at 5 to 24 hrs by LC-MS/MS analysis. The class given is ADME, organism-based. Details: dose 7 mg/kg, route iv. The note with it: in vivo. Put shortly: as §1
Data set [19] is described as follows: AUC (0 to infinity) in CD-1 mouse at 5 mg/kg, iv measured at 5 to 24 hrs by LC-MS/MS analysis. Details: dose 5 mg/kg, route iv. It is filed as ADME, organism-based. Particulars: in vivo. Put shortly:
as §1

A short description of data set [20]: Elimination half life in CD-1 mouse at 5 mg/kg, iv measured at 5 to 24 hrs by LC-MS/MS analysis. It is filed as ADME, organism-based. The note with it: in vivo, time lower 5 hrs, read-out: LambdaZ (converted). Put shortly: as §1
Data set [21] is described as follows: Cmax in CD-1 mouse at 5 mg/kg, iv measured at 5 to 24 hrs by LC-MS/MS analysis. The note with it: in vivo. It is filed as ADME, organism-based. Details: dose 5 mg/kg, route iv. Put shortly: as §1

Values after ≈ are worked out from the molar mass of the structure shown.

In the case of `COCCOC(=O)N1C2=C3NC(=O)/C(C)=C\C=C\[C@H](C)[C@H](O)[C@@H](C)[C@@H](O)[C@@H](C)[C@H](OC(C)=O)[C@H](C)[C@@H](OC)/C=C/O[C@@]4(C)Oc5c(C)c(O)c(c(c5C4=O)C2NC12CCN(CC(C)C)CC2)C3=O` (stereo partly specified), the remaining at 6 h in data set [1] turned out to be 86%. Also, the MIC in the data set with Acinetobacter baumannii [2] worked out at 0.06 µg/mL (≈ 0.0631 µM).
`CO[C@H]1/C=C/O[C@@]2(C)Oc3c(C)c(O)c4c(c3C2=O)C2NC3(CCN(CC(C)C)CC3)NC2=C(NC(=O)/C(C)=C\C=C\[C@H](C)[C@H](OC(=O)CN(C)C(=O)COC(=O)CN(C)C)[C@@H](C)[C@@H](O)[C@@H](C)[C@H](OC(C)=O)[C@@H]1C)C4=O` (stereo partly specified): the figures for the MIC with Staphylococcus aureus [3], in the data set with Acinetobacter baumannii [5] and in the data set on Staphylococcus aureus [12] were 1 µg/mL (≈ 0.941 µM), 0.001 µg/mL (≈ 0.000941 µM) and 0.06 µg/mL (≈ 0.0564 µM), respectively. Moreover, the half-life in data set [4] was 3 h. The same compound registered an AUC(0-inf) in data set [6] of 6700 ng·h/mL. For the same compound, the Stability in data set [7] was determined as 101%. The results for the solubility in data set [8] and in [13] were 0.7 mg/mL (≈ 658 µM) and 12.2 mg/mL (≈ 11500 µM), respectively. The Drug uptake entry in data set [9] was “Active”. In addition, the Cmax in [10] was determined as 1100 ng/mL. Further, the Tmax in data set [11] turned out to be 4.98 min.
On to `CO[C@H]1/C=C/O[C@@]2(C)Oc3c(C)c(O)c4c(c3C2=O)C2NC3(CCN(CC(C)C)CC3)NC2=C(NC(=O)/C(C)=C\C=C\[C@H](C)[C@H](OC(=O)CN(C)C(=O)CNC(=O)[C@@H](N)CCCCN)[C@@H](C)[C@@H](O)[C@@H](C)[C@H](OC(C)=O)[C@@H]1C)C4=O` (stereo partly specified), for which the MIC in the data set with Staphylococcus aureus [3] worked out at 16 µg/mL (≈ 14.5 µM); in the data set with Acinetobacter baumannii [5], 0.001 µg/mL (≈ 0.000905 µM); with Staphylococcus aureus [12], 0.06 µg/mL (≈ 0.0543 µM). In addition, the half-life in data set [4] was 10.7 h. In addition, the AUC(0-inf) in data set [6] amounted to 1000 ng·h/mL. The same compound came in with a Stability in [7] of 99%. Besides, the figures for the solubility in data set [8] and in data set [13] were above 50 mg/mL and 34.4 mg/mL (≈ 31100 µM), respectively. In addition, the Drug uptake result in data set [9] is given as “Active”. Further, in [10], the highest level (Cmax) was 300 ng/mL. Further, the Tmax in [11] came to 4.98 min.
As for `COCCC(=O)N1C2=C3NC(=O)/C(C)=C\C=C\[C@H](C)[C@H](O)[C@@H](C)[C@@H](O)[C@@H](C)[C@H](OC(C)=O)[C@H](C)[C@@H](OC)/C=C/O[C@@]4(C)Oc5c(C)c(O)c(c(c5C4=O)C2NC12CCN(CC(C)C)CC2)C3=O` (stereo partly specified), the remaining at 6 h in data set [1] amounted to 2%.
In the case of `CO[C@H]1/C=C/O[C@@]2(C)Oc3c(C)c(O)c4c(c3C2=O)C2NC3(CCN(CC(C)C)CC3)NC2=C(NC(=O)/C(C)=C\C=C\[C@H](C)[C@H](OC(=O)CN(C)C(=O)CNC(=O)OCc2ccc(OP(=O)(O)O)cc2)[C@@H](C)[C@@H](O)[C@@H](C)[C@H](OC(C)=O)[C@@H]1C)C4=O` (stereo partly specified), the highest level in [14] (Cmax) was 2700 ng/mL. In addition, the MIC is 32 µg/mL (≈ 26.5 µM) in the data set on Staphylococcus aureus [3], 0.001 µg/mL (≈ 0.000828 µM) with Acinetobacter baumannii [5] and 0.06 µg/mL (≈ 0.0497 µM) with Staphylococcus aureus [12]. Besides, the Drug uptake entry in [15] is recorded as “Active”. Also, in data set [16], the Tmax turned out to be 4.98 min. Besides, the half-life in [17] is 2.9 h. Also, the Stability in [7] turned out to be 101%. The concentration in solution in data set [8] (solubility) was 4.5 mg/mL (≈ 3730 µM). The compound also came in with an AUC(0-inf) in data set [18] of 8200 ng·h/mL.
As for `COCCC(=O)O[C@@H]1[C@@H](C)[C@@H](O)[C@@H](C)[C@H](OC(C)=O)[C@H](C)[C@@H](OC)/C=C/O[C@@]2(C)Oc3c(C)c(O)c4c(c3C2=O)C2NC3(CCN(CC(C)C)CC3)NC2=C(NC(=O)/C(C)=C\C=C\[C@@H]1C)C4=O` (stereo partly specified), the remaining at 6 h in data set [1] came out at 99%. Besides, the MIC with Acinetobacter baumannii [2] was above 32 µg/mL.
In data set [19], `CO[C@H]1/C=C/O[C@@]2(C)Oc3c(C)c(O)c4c(c3C2=O)C2=NC3(CCN(CC(C)C)CC3)NC2=C(NC(=O)/C(C)=C\C=C\[C@H](C)[C@H](O)[C@@H](C)[C@@H](O)[C@@H](C)[C@H](OC(C)=O)[C@@H]1C)C4=O` [RIFABUTIN] showed an AUC(0-inf) of 6600 ng·h/mL. The minimum inhibitory concentration (MIC) in the data set with Staphylococcus aureus [3] turned out to be 0.016 µg/mL (≈ 0.0189 µM); in the data set on Acinetobacter baumannii [5], 0.00025 µg/mL (≈ 0.000295 µM); in the data set on Staphylococcus aureus [12], 0.03 µg/mL (≈ 0.0354 µM); in the data set on Acinetobacter baumannii [2] it was 0.002 µg/mL (≈ 0.00236 µM). Also, the half-life in data set [20] is 3.4 h. The results for the solubility in data set [8] and in data set [13] were 0.2 mg/mL (≈ 236 µM) and 17.7 mg/mL (≈ 20900 µM), respectively. In addition, in [21], the highest level (Cmax) was 2200 ng/mL.
